# Laboratory results as given in ChEMBL document CHEMBL2429739, “Double-targeting using a TrkC ligand conjugated to dipyrrometheneboron difluoride (BODIPY) based photodynamic therapy (PDT) agent” (J Med Chem, 2013).
# Calls of active or inactive are those of the source. The rule behind the calls is not given here.
# Columns and labels:
# NIH3T3 [1] = test: Cytotoxicity against mouse NIH/3T3 cells expressing TrkC assessed as cell viability incubated for 2 hrs followed by 7.3 J/cm'2 halogen light irradiation measured after 24 hrs by MTT assay in presence of 3.5 nM of NT3; format: functional, cell-based
# Summary of the method: (§1)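 NIH3T3-TrkC cells treated for 2 h with agent (0.02–2 μM) together with a constant 20 μM IY-IY or 3.5 nM NT-3 competitor. Cells washed, then irradiated at >480 nm, 12.2 mW/cm2, 7.3 J/cm2. After 24 h, viability read by MTT (OD 570 nm) and expressed as % dead cells; three runs.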
# [2] = Cytotoxicity against human SH-SY5Y cells expressing TrkC assessed as cell viability after 2 hrs followed by 7.3 J/cm'2 halogen light irradiation measured after 24 hrs by MTT assay; format: functional, cell-based; conditions: light or radiation study
# Summary of the method: (§2)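 Cells seeded overnight at about 10,000/well (NIH3T3-TrkC) or 7000/well (NIH3T3-WT, SY5Y). Agent applied at 0.02–2 μM final in protein-free PFHM-II medium (<0.001% DMSO) for 2 h. Cells washed and given fresh medium, then irradiated with >480 nm halogen light at 12.2 mW/cm2 (7.3 J/cm2, 10 min). After 24 h, MTT added for 3.5 h; OD read at 570 nm. % dead = 100 − (OD treated/OD control)×100; three runs.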
# NIH3T3 [3] = test: Cytotoxicity against mouse NIH/3T3 cells expressing TrkC assessed as cell viability incubated for 2 hrs followed by 7.3 J/cm'2 halogen light irradiation measured after 24 hrs by MTT assay; format: functional, cell-based; conditions: for IC50: NIH3T3, light or radiation study; summary of the method: as §2
# NIH3T3 [4] = test: Cytotoxicity against mouse NIH/3T3 cells expressing TrkC assessed as cell viability incubated for 2 hrs followed by 7.3 J/cm'2 halogen light irradiation measured after 24 hrs by MTT assay in presence of 20 uM of IY-IY; format: functional, cell-based; summary of the method: as §1
# NIH3T3 [5] = test: Cytotoxicity against wild type mouse NIH/3T3 cells assessed as cell viability after 2 hrs followed by 7.3 J/cm'2 halogen light irradiation measured after 24 hrs by MTT assay; format: cell-based; conditions: nih3t3, 24 h; summary of the method: as §2
# [6] = Cellular uptake in endoplasmic reticulum of mouse NIH/3T3 cells expressing TrkC at 1 uM after 12 hrs by confocal microscopy; format: ADME, cell-based; conditions: nih3t3, 12 h
# Summary of the method: (§3)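 NIH3T3-TrkC cells (grown in DMEM/F12 with G418 and 10% newborn calf serum) incubated with agent at 1 μM for 12 h at 37 °C, then PBS-washed. Co-stained with LysoTracker Red 500 nM for 30 min at 37 °C, or with MitoTracker Deep Red / ER-Tracker Blue-White at 100 nm for 15 min. Washed again, then live cells imaged by multiphoton confocal Z-stacks in 0.5 μm steps.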
# [7] = Cellular uptake in mitochondria of mouse NIH/3T3 cells expressing TrkC at 1 uM after 12 hrs by confocal microscopy; format: ADME; conditions: nih3t3, 12 h; summary of the method: as §3
# NIH3T3 [8] = test: Cellular uptake in wild type mouse NIH/3T3 cells at 0.5 uM after 2 hrs by confocal microscopy; format: ADME, cell-based; conditions: nih3t3, 2 h
# Summary of the method: (§4)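 TrkC-transfected or wild-type NIH3T3 cells exposed to agent at 0.5 μM in supernatant for 2 h. Cells washed three times with PBS, then imaged live by confocal microscopy. Intracellular fluorescence intensity was quantified over 100 cells.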
# Mus musculus = test: Toxicity in mouse under dark condition at 100 mg/kg after 12 days; format: organism-based; set-up: dose 100 mg/kg; conditions: in vivo, 288 h
# NIH3T3 [9] = test: Dark cytotoxicity against mouse NIH/3T3 cells expressing TrkC assessed as cell viability by MTT assay; format: cell-based
# Summary of the method: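 NIH3T3-TrkC cells given the same 2 h agent treatment and wash as in the light assay, but kept without illumination. Viability measured by MTT; three runs.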
# [10] = Cellular uptake in lysosome of mouse NIH/3T3 cells expressing TrkC at 1 uM after 12 hrs by confocal microscopy; format: ADME, cell-based; conditions: nih3t3, 12 h; summary of the method: as §3
# NIH3T3 [11] = test: Cellular uptake in mouse NIH/3T3 cells expressing TrkC at 0.5 uM after 2 hrs by confocal microscopy; format: ADME, cell-based; conditions: nih3t3, 2 h; summary of the method: as §4
Drug uptake [6],Drug uptake [7],Drug uptake (NIH3T3 [8]),Drug uptake [10],Drug uptake (NIH3T3 [11]),SMILES,Activity (NIH3T3 [1]),IC50 [2] [nM],Activity (NIH3T3 [3]),IC50 (NIH3T3 [3]) [nM],Activity (NIH3T3 [4]),Activity (NIH3T3 [5]),Activity (Mus musculus),Activity (NIH3T3 [9])
Not Active,Not Active,Not Active,Active,Active,CC[C@H](C)[C@H](N)c1cn([C@@H](Cc2ccc(O)cc2)C(=O)N2CCN(c3nc(NCCOCCOCCOCc4cn(CCCC5=C6C(C)=C(I)C(C)=[N+]6[B-](F)(F)n6c(C)c(I)c(C)c65)nn4)nc(N4CCN(C(=O)[C@H](Cc5ccc(O)cc5)n5cc([C@@H](N)[C@@H](C)CC)nn5)CC4)n3)CC2)nn1,Active,150,Dose-dependent effect,350,Active,Active,Non-toxic,Non-toxic
,,,,Not Active,CC[C@H](C)[C@@H](C(=O)N1CCN(c2nc(NCCOCCOCCOCc3cn(CCCC4=C5C(C)=C(I)C(C)=[N+]5[B-](F)(F)n5c(C)c(I)c(C)c54)nn3)nc(N3CCN(C(=O)[C@H]([C@@H](C)CC)n4cc([C@@H](N)Cc5ccc(O)cc5)nn4)CC3)n2)CC1)n1cc([C@@H](N)Cc2ccc(O)cc2)nn1,,,,> 2000,,,,
